Screens: PubChem, several laboratories
proKLK7 act: proKLK7 zymogen activators, primary screen, biochemical, fluorescence intensity; activation, % at 7 µM; AID 652039, 2013; 0.9% of 370,000 active; purified proKLK7, EDANS-DABCYL substrate fluorescence; 100% is mature enzyme control, 0% vehicle;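 active means activation above the mean of all tested compounds plus 3 SD, computed per campaign excluding outliers beyond control limits, cut at about 13% in these data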
Target sequence (P49862 whole entry, looked up): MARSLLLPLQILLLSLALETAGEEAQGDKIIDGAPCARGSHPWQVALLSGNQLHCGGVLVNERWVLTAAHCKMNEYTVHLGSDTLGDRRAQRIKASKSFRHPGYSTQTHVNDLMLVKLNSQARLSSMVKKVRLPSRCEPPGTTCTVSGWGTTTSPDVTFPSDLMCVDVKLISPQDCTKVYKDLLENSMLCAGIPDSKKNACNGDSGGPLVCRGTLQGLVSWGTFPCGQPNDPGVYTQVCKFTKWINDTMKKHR
ADAM10 inh: human ADAM10 inhibitors, primary screen, biochemical, QFRET, HTS; Disintegrin and metalloproteinase domain-containing protein 10 (Homo sapiens), O14672; recombinant ADAM10, EDANS/DABCYL FRET peptide cleavage, 3 h; inhibition, % at 7 µM; 0.62% of 370,000 active;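 active means inhibition above a per-campaign cutoff equal to the mean of compounds falling between control-based bounds plus 3 SD, cut at about 20% in these data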;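 further: 0% = DMSO wells while the 100% control is not disclosed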
JMJD2C inh: inhibitors of GASC-1 histone demethylase, primary screen, biochemical, fluorescence, DELFIA europium; 0.069% of 330,000 active; inhibition, % at 2.35 µM; Lysine-specific demethylase 4C (Homo sapiens), Q9H3R0; GST-JMJD2C(1-420) H3K9me3 demethylation;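 active means more than half of a compound's replicate wells show inhibition beyond 50%, single wells judged on their own value; inconclusive means some, but no more than half, of replicates pass 50% inhibition; inactive means no replicate passes 50% inhibition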;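 further: signal counts dimethyl H3K9 product captured on neutravidin plate; 0% = median of DMSO wells and 100% = 0.3 times that DMSO median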
NR2E3 ag-1: NR2E3 agonists in two-hybrid cells, primary screen, cell-based, luminescence, CHO-S, Gal4-NCOR/VP16-NR2E3; luciferase; inhibition of corepressor binding, % at 3.98 µM; 0.35% of 360,000 active;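 active means inhibition above the mean of all tested compounds plus 3 SD, cut at about 70% in these data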;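 further: 0% = DMSO with NR2E3 transfected cells and 100% = cells lacking NR2E3 construct; higher means lower luciferase signal from less NR2E3 corepressor binding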
Target sequence (Q9Y5X4 whole entry, looked up, the tested form may be a part): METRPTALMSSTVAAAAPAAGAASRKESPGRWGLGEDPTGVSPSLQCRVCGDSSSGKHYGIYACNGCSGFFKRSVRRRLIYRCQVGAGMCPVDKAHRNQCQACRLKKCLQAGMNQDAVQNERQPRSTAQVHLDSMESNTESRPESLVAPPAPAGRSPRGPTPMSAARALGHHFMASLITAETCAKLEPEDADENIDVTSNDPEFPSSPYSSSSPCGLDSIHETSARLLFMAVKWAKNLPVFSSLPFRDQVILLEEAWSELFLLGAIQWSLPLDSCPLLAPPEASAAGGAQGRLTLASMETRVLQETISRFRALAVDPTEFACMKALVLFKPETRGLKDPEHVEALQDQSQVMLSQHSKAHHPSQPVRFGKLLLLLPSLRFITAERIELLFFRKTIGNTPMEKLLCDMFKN
ADAM17 inh: ADAM17 inhibitors, primary screen, biochemical, QFRET. Disintegrin and metalloproteinase domain-containing protein 17 (Homo sapiens), P78536. recombinant ADAM17, EDANS/DABCYL FRET peptide cleavage. inhibition, % at 6.95 µM. 0.83% of 370,000 active. AID 720648, 2013;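 active means inhibition above the mean of compounds lying between control limits plus 3 SD, set per campaign, cut at about 8.5% in these data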;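 further: 0% = DMSO-only wells as the low control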
NR2E3 ag-2: inhibitors of NR2E3-RetCOR corepressor binding, primary screen, NR2E3 agonist project, biochemical, TR-FRET, GST-NR2E3, biotin-RetCOR | 1536-well | AID 2300, 2010 | Photoreceptor-specific nuclear receptor (Homo sapiens), Q9Y5X4 | 0.12% of 320,000 active | inhibition of corepressor binding, % at 4.78 µM;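 active means percent inhibition above the cutoff of mean plus 3 SD of all tested compounds, set per screening campaign, cut at about 20% in these data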;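 further: 0% = DMSO wells and 100% = biotin wells as full block of FRET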
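System: GST-NR2E3 and biotin-RetCOR proteins; probe or stimulus: 7 nM biotin-RetCOR; doses: compound at 4.8 µM, single dose; schedule: Compound–protein incubation for 5 h at 4 °C; detection: time-resolved FRET; read-out: percent inhibition; controls: biotin wells as high control, 0.6% DMSO wells as low control; format: 1536-well plates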
* = called active by the depositor; i = inactive; ? = inconclusive; . = no result shown; ! = repeats disagree. An excerpt weighted towards active compounds, which were near 2.5% of everything screened.

SMILES	proKLK7 act	ADAM10 inh	JMJD2C inh	NR2E3 ag-1	ADAM17 inh	NR2E3 ag-2
COC(=O)c1sc(NC(=O)c2cc3c(s2)CCCC3)nc1C	-1	-7	60*	-89	-3	6
O=c1[nH]cccc1-c1nc2ccccc2n1Cc1ccc(F)cc1	7	i	4	-3	-410	-2
Cc1cccc(-n2nc3c(c2NC(=O)c2ccco2)CSC3)c1C	1	16	3	-3	9.1*	3
CCN(CC)c1ccc2cc(NC(=O)CCC(=O)O)c(=O)oc2c1	78*	i	157	41	i	-1
CCc1nnc(N/N=C/c2cc(Br)c(O)cc2O)n1N	-1	2	58*	-10	-1	-1
C=CCSC(=S)NC1CCS(=O)(=O)C1 (stereo unspecified)	0	3	-8	-11	-1	-1
CN(C)S(=O)(=O)c1ccc(NC(=O)c2cc3ccccc3o2)cc1	0	-2	-3	-44	-1	-1
O=C(O)c1cccc2cccc(-c3c4ccc(=O)c(O)c-4oc4c(O)c(O)ccc34)c12	19*	-28	.	-19	-6	.
O=C(N=C1N=C2C=CC(Br)=CN2Cc2ccccc21)c1ccc([N+](=O)[O-])cc1[N+](=O)[O-]	0	18	-6	-154	9.1*	2
COc1cc(C(=O)Nc2cccc3cccnc23)cc(OC)c1OC	1	2	5	-13	-3	1
CC(C)C(NC(=O)c1c(F)cccc1F)C(=O)NC1CC(C)(C)NC(C)(C)C1 (stereo unspecified)	0	7	7	-26	-4	-5
N#Cc1c(C(F)(F)F)cc(-c2ccc(Cl)cc2)[nH]c1=O	21*	i	0	3	i	5
CCn1c(C)nc2cc(-c3nc4n(n3)Cc3ccccc3-4)ccc21	.	.	8	97*	.	2
CCC(C)[C@H](NS(=O)(=O)c1ccc(C)cc1)C(=O)N1CCC(C(=O)N2CCC(C(=O)OC)CC2)CC1 (stereo partly specified)	0	-1	?	6	0	2
CSc1nc2c([nH]1)c(=S)n(C)c(=O)n2C	1	-14	.	33	-5	.
C=CC(=O)Nc1cccc(Oc2nc(Nc3ccc(N4CCN(C)CC4)cc3OC)ncc2Cl)c1	-1	-8	.	.	-2	.
CN(c1ccc(OCC(=O)OCC(=O)Nc2ccccc2)cc1)S(=O)(=O)c1cccs1	-1	2	-11	-5	-2	-2
Cc1c(C)c2c(OCC(=O)N3CCC(C(N)=O)CC3)cc3c(c2oc1=O)CCC(C)(C)O3	32*	i	0	-27	i	-2
O=C(CSc1nnc(CNC(=O)c2ccccc2F)o1)NCCc1ccccc1	0	10	108*	-2	-1	1
Cc1cccc(C(=O)Nc2nc3ncccn3c2-c2ccccc2)c1	8	-227	.	.	-67	.
O=[N+]([O-])c1cc(Cl)c2cccnc2c1O	0	4	1	102*	5	0
Cc1sc2ncnc(NCC(c3ccccc3)N(C)C)c2c1C (stereo unspecified)	-1	8	5	1	-1	4
COc1ccc([N+](=O)[O-])cc1CN1CCN(c2ncc(Cc3ccccc3)cn2)CC1	1	0	.	.	0	.
Cn1nc(C(F)(F)F)c(/C=N/OC(=O)c2ccccc2Cl)c1SCc1ccccc1Cl	0	-1	8	73*	0	-1
Cc1ccc(C(=O)c2ccccc2C(=O)OCC(=O)NCC2CCCO2)cc1 (stereo unspecified)	-1	-4	-19	-10	-4	-1
SMILES	proKLK7 act	ADAM10 inh	JMJD2C inh	NR2E3 ag-1	ADAM17 inh	NR2E3 ag-2
N#C/C(N=Nc1ccccc1O)=N\Nc1ccccc1O	0	2	87*	-6	-1	-4
Cc1cccc(OCC(=O)Nc2ccc3c(c2)OCCO3)c1	0	-2	-7	5	-1	-4
Cc1ccccc1OCCc1c(C)[nH]c(=S)[nH]c1=O	1	-3	-15	-23	0	3
CC(C)N(C(=O)[C@H]1C[C@H](CC(=O)NCc2ccco2)C(=O)N2CCc3c([nH]c4cc(-c5ccco5)ccc34)[C@]12C)C(C)C	35*	-223	.	-14	-75	.
CCOC(=O)C1CCCN(S(=O)(=O)c2ccc3c4c(cccc24)C(=O)N3CC)C1 (stereo unspecified)	-17	i	6	2	-254	5
CC1CCN(S(=O)(=O)c2ccc(NC(=O)Cn3nnc(-c4ccccc4)n3)cc2)CC1	1	19	-3	-6	10*	-1
COc1cc(C(=O)NCCCN2CCCC2=O)cc(Br)c1OCc1ccccc1	0	0	13	28	0	-2
COc1ccc(/C=C/c2cc(-c3ccc(C)cc3)o[n+]2C)cc1	32*	i	2	1	-159	-4
Cc1ccc(Cl)cc1NC1=C/C(=N\S(=O)(=O)c2cccs2)c2ccccc2C1=O	0	-5	6	79*!	1	9
COC(=O)c1ccc(Oc2ccc3nnc(C)n3n2)cc1	0	-6	17	13	1	-2
COC(=O)C[C@@H]1CC[C@@H]2[C@@H](COc3ccc(NC(=O)Nc4cccc(Cl)c4)cc3C(=O)N2C)O1	1	5	.	.	2	.
COc1ccc([C@H]2CC(=O)C=C(c3ccnc4ccc(Cl)cc34)C2)cc1	0	11	6	89*	6	2
COc1ccc(CCNC(=O)CN2C(=O)NC(C)(c3ccc([N+](=O)[O-])cc3)C2=O)cc1 (stereo unspecified)	0	1	-3	-12	-2	0
CCC(=O)c1ccc(OCC(=O)NC2CCCC2)cc1	0	-10	1	2	-4	3
CN(N)C(=S)Nc1ccc(Cl)cc1	0	-12	11	3	-6	-2
CCN(CC)S(=O)(=O)c1ccc2c(c1)nc(CCC(=O)Nc1cccc(C(F)(F)F)c1)n2CC	0	17	2	0	10*	-1
COc1ccc(-c2ccnc3nc(N4CCOCC4)nn23)cc1	44*	i	-2	7	-439	5
